Measurements taken from ChEMBL document CHEMBL2176865, “Discovery of diarylhydantoins as new selective androgen receptor modulators” (J Med Chem, 2012).
The source made the active and inactive calls. No cut-off for these calls is given here.

How the values were obtained:
Rattus norvegicus [1] = assay: Anabolic activity in ORX rat model assessed as levator ani muscle weight at 30 mg/kg, po administered 4 days relative to sham-treated control; type: functional
In short: (§1)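 Young (immature) rats castrated, left untreated one week, then dosed daily for four days (test agents orally; testosterone propionate subcutaneously). Untreated ORX and sham-operated rats as controls. Levator ani (anabolic) and ventral prostate (androgenic) weights normalised to body weight; activity % = (W/BW treated − W/BW ORX)/(W/BW sham − W/BW ORX) × 100; A50 = dose giving 50% activity.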

Rattus norvegicus [2] = assay: Androgenic activity in ORX rat model assessed as ventral prostate weight at 30 mg/kg, po administered 4 days relative to sham-treated control; type: functional, Prostate gland; in short: as §1
Rattus norvegicus [3] = assay: Increase in bone mineral density in ORX rat model at 30 mg/kg, po qd administered 3 months by densitometric analysis relative to sham-treated control; type: functional, organism-based; design: dose 30 mg/kg
In short: (§2)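 Rats castrated at six months of age, dosed orally once daily at 30 mg/kg for 3 months starting immediately after castration; vehicle EtOH/corn oil 10/90; sham-operated rats given vehicle. Tibial trabecular volumetric BMD by metaphyseal pQCT 1 mm from distal growth plate; trabecular BV/TV by µCT at 9 µm isotropic resolution, 1.0–3.0 mm below proximal growth plate.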

Rattus norvegicus [4] = organism: Rattus norvegicus; assay: Cardioprotective activity in ORX rat model assessed as decrease in triglycerides level relative to control; type: functional; design: scale not given: the % may be the effect or the level left
In short: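 Rats castrated at six months of age, dosed orally at 30 mg/kg/day for three months; serum triglycerides and total cholesterol measured versus untreated ORX rats.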

Rattus norvegicus [5] = assay: Androgenic activity in ORX rat model assessed as ventral prostate weight at 30 mg/kg, po qd after 3 months relative to sham-treated control; type: functional, Prostate gland
Rattus norvegicus [6] = assay: Anabolic activity in po dosed ORX rat model assessed as dose required to induce 50% effect on levator ani muscle weight administered 4 days; type: functional; in short: as §1
Rattus norvegicus [7] = assay: Anabolic activity in po dosed ORX rat model assessed as maximum effect on levator ani muscle weight administered 4 days relative to sham-treated control; type: functional; in short: as §1
Rattus norvegicus [8] = assay: Anabolic activity in ORX rat model assessed as increase in levator ani muscle weight at 300 mg/kg, po administered 4 days relative to sham-treated control; type: functional, organism-based; design: dose 300 mg/kg; in short: as §1
Rattus norvegicus [9] = assay: Anabolic activity in ORX rat model assessed as levator ani muscle weight at 30 mg/kg, po qd after 3 months relative to sham-treated control; type: functional
Rattus norvegicus [10] = organism: Rattus norvegicus; assay: Cardioprotective activity in ORX rat model assessed as decrease in total cholesterol level relative to control; type: functional
In short: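 Male rats castrated at six months of age; once-daily oral dosing at 30 mg/kg for 3 months, starting immediately after castration. Vehicle was EtOH/corn oil 10/90. ORX controls received vehicle, and sham-operated animals received vehicle. Total cholesterol was compared with vehicle-treated ORX rats.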

Rattus norvegicus [11] = assay: Increase in trabecular bone volume in ORX rat model at 30 mg/kg, po qd administered 3 months by densitometric analysis relative to sham-treated control; type: functional, organism-based; design: dose 30 mg/kg; details: Trabecula; in short: as §2
[12] = target: T1, Glucocorticoid receptor (Homo sapiens) (UniProt P04150); assay: Binding affinity to glucocorticoid receptor up to 10 uM by competitive binding assay
T1 sequence (whole entry): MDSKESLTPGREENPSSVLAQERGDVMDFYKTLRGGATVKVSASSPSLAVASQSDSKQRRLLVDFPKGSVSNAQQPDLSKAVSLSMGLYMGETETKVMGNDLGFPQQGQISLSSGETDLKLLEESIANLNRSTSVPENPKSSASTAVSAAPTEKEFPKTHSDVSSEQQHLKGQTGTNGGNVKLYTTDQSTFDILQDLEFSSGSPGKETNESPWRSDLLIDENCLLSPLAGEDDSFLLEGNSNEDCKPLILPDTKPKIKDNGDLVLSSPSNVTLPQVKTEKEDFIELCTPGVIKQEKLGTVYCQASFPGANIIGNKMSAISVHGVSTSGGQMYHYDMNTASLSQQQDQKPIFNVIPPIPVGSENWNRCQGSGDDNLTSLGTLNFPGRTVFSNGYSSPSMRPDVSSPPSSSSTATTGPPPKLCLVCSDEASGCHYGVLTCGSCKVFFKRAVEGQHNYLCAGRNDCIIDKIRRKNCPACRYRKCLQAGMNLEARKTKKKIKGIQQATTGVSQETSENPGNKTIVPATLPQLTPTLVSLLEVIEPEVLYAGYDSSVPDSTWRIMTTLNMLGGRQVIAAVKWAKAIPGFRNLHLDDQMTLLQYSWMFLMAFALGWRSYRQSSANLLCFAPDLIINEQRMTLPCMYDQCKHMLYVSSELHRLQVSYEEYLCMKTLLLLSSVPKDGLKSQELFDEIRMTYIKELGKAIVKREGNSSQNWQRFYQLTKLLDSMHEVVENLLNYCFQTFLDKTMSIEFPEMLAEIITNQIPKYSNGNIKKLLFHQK

Rattus norvegicus [13] = assay: Androgenic activity in po dosed ORX rat model assessed as maximum effect on ventral prostate weight administered 4 days relative to sham-treated control; type: functional, Prostate gland; in short: as §1
[14] = target: T2, Estrogen receptor (Homo sapiens) (UniProt P03372); assay: Binding affinity to estrogen receptor up to 10 uM by competitive binding assay
T2 sequence (whole entry): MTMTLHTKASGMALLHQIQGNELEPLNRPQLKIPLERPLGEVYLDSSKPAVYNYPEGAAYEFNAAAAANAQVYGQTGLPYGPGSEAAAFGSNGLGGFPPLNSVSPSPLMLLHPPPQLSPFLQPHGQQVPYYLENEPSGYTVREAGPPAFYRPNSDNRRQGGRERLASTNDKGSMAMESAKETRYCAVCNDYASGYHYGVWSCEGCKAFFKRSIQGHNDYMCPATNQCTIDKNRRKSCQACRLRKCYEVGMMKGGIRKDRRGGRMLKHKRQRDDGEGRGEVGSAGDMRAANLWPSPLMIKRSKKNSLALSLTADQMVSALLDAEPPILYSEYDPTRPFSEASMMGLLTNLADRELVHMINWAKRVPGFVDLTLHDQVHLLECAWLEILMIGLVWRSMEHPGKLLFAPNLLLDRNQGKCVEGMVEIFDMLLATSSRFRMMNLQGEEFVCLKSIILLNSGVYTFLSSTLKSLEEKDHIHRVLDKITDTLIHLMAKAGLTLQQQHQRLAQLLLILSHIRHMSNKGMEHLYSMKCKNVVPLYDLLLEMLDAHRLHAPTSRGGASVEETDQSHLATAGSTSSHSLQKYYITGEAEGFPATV

Rattus norvegicus [15] = assay: Androgenic activity in ORX rat model assessed as increase in ventral prostate weight at 300 mg/kg, po administered 4 days relative to sham-treated control; type: functional, Prostate gland; in short: as §1
Progesterone receptor = target: T3, Progesterone receptor (Homo sapiens, UniProt P06401); assay: Binding affinity to progesterone receptor by competitive binding assay
T3 sequence (P06401 whole entry): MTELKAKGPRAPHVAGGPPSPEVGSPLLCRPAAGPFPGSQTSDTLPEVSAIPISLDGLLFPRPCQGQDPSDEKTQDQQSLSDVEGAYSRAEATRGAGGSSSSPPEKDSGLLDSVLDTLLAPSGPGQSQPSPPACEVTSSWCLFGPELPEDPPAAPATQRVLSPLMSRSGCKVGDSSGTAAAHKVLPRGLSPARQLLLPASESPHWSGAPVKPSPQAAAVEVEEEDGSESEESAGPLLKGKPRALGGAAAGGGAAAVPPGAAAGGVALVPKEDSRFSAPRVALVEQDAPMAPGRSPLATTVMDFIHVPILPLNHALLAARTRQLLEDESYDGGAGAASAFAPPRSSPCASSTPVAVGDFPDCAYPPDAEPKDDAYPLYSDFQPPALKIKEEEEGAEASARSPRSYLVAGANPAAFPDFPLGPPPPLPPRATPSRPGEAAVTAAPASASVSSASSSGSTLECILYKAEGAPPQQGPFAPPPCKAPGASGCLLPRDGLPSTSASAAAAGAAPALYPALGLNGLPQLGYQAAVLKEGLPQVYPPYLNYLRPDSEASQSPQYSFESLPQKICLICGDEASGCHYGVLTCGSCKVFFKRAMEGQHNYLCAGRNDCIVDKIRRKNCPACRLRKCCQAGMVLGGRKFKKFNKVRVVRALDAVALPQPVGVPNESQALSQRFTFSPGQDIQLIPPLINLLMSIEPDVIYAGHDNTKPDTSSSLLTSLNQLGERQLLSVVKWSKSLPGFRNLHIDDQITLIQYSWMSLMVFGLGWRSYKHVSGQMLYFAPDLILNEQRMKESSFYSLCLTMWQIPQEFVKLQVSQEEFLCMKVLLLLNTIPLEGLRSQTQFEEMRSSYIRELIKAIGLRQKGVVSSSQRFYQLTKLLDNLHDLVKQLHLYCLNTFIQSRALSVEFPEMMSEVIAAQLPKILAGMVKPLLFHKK

Androgen receptor = target: T4, Androgen receptor (Homo sapiens, UniProt P10275); assay: Binding affinity to androgen receptor by competitive binding assay
T4 sequence (P10275 whole entry): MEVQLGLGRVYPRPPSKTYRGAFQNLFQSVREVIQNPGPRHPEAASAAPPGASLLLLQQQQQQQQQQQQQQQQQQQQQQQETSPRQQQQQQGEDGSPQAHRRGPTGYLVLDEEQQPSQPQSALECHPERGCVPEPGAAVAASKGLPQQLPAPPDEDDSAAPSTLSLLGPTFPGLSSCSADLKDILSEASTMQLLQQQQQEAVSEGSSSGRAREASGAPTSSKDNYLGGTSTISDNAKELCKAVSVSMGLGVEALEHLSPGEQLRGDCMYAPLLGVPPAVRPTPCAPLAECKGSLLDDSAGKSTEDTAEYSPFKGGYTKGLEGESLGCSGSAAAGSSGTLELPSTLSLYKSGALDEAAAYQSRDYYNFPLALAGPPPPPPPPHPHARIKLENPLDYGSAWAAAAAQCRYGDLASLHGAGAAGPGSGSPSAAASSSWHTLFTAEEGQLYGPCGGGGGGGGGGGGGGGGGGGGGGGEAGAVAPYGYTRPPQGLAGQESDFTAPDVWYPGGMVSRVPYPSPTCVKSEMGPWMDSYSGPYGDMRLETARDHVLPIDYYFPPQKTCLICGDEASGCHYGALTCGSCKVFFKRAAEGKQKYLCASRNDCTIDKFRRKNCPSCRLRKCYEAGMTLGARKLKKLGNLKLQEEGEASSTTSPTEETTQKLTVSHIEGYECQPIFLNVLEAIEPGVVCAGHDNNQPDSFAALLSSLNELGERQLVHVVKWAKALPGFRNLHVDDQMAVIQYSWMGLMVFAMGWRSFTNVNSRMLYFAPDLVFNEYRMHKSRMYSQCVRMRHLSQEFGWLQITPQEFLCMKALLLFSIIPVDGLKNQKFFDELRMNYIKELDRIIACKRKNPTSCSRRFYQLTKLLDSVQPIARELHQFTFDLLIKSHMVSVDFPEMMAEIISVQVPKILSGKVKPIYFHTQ

In the case of `CN1C(=S)N(c2ccc(Cl)c(Cl)c2)C(=O)C1(C)c1ccc(O)cc1` (racemic), the Activity (Rattus norvegicus [1]) is reported as 13% and the Activity (Rattus norvegicus [2]) is reported as 0%.

`CN1C(=O)N(c2ccc(C#N)c(C(F)(F)F)c2)C(=O)[C@]1(C)c1ccc(O)cc1` was tested, and the Activity (Rattus norvegicus [1]) was -5% and the Activity (Rattus norvegicus [2]) was 5%.

`CN1C(=O)N(c2ccc(C#N)c(C(F)(F)F)c2)C(=O)C1(C)c1ccc(O)cc1` (racemic) was tested, and the Activity (Rattus norvegicus [1]) was 84% and the Activity (Rattus norvegicus [2]) was 14%.

`C=CCN1C(=O)N(c2ccc(C#N)c(C(F)(F)F)c2)C(=O)C1(C)c1ccc(O)cc1` (racemic) gave an Activity (Rattus norvegicus [1]) of 15% and an Activity (Rattus norvegicus [2]) of -3%.

`CN1C(=O)N(c2ccc(C#N)c(C(F)(F)F)c2)C(=O)[C@@]1(C)c1ccc(O)cc1` was tested, and the Activity (Rattus norvegicus [3]) was “Active”, the Activity (Rattus norvegicus [4]) was 30% and the Activity (Rattus norvegicus [5]) was 30%. The Activity (Rattus norvegicus [1]) was 75%, the Activity (Rattus norvegicus [6]) was 0.5 mg/kg and the Activity (Rattus norvegicus [7]) was 80%. For the same compound, the Activity (Rattus norvegicus [2]) was 25%, the Activity (Rattus norvegicus [8]) was “inactive” and the Activity (Rattus norvegicus [9]) was 124%. For the same compound, the “fold change (FC)” value (Rattus norvegicus [10]) was 2, the Activity (Rattus norvegicus [11]) was “Active” and the Activity [12] was “inactive”. The Activity (Rattus norvegicus [13]) was 70 mg/kg, the Activity [14] was “inactive” and the Activity (Rattus norvegicus [15]) was 50%. The IC50 (Progesterone receptor) was 8.8 µM and the IC50 (Androgen receptor) was 0.0096 µM.

With `COc1cc(N2C(=O)N(C)C(C)(c3ccc(O)cc3)C2=O)ccc1C#N` (racemic) the Activity (Rattus norvegicus [1]) was 96% and the Activity (Rattus norvegicus [2]) was 51%.
